Test results taken from BindingDB's records for doi:10.1021/jm800789h (National Cancer Institute-Frederick, 2009).
*1 amine or outer side, *2 acyl side, *3 side chain or, on linkers, in order; H or OH if unused. Where a SMILES comes first, the peptide text is derived from it. [ ]: non-standard residue; d: D form. The star is where a group is joined. X2 = O=C(c1cc(N=C=S)ccc1-c1c2ccc(=O)cc-2oc2cc(O)ccc12)*; Achc(cis-1,4) = O=C([C@H]1CC[C@@H](N[*:1])CC1)[*:2]; Achc(trans-4) = O=C([C@H]1CC[C@H](N[*:1])CC1)[*:2]; Azetidine3carboxylic = O=C(C1CN([*:1])C1)[*:2]; Phac(3-amino) = O=C(Cc1cccc(N[*:1])c1)[*:2]; X3 = C=CCCN([C@@H](CC(C)C)C(=O)[*:2])[*:1]; pY = N[C@@H](Cc1ccc(OP(=O)(O)O)cc1)C(=O)O; X1 = O=C(C1CN([*:3])CCN1[*:1])[*:2]; Trx = NC[C@H]1CC[C@H](C(=O)O)CC1; X6 = O=C([C@H](O)CCN[*:1])[*:2]; X4 = O=C(CC(O)CN[*:1])[*:2]; 4Amb = NCc1ccc(C(=O)O)cc1; 4Abz = Nc1ccc(C(=O)O)cc1; NH(but-3-enyl) = C=CCCN*; Inp = O=C(O)C1CCNCC1

The compounds below were run against T1, SHC-transforming protein 1 (Homo sapiens, UniProt P29353) (assay: Displacement of FITC-tagged NH-(CH2)4-CO-phospho-tyrosine-glutamine-glycine-leucine-serine-amide from Shc Src homology 2 domain by fluorescence anisotropy competition assay).
T1 sequence (P29353 whole entry): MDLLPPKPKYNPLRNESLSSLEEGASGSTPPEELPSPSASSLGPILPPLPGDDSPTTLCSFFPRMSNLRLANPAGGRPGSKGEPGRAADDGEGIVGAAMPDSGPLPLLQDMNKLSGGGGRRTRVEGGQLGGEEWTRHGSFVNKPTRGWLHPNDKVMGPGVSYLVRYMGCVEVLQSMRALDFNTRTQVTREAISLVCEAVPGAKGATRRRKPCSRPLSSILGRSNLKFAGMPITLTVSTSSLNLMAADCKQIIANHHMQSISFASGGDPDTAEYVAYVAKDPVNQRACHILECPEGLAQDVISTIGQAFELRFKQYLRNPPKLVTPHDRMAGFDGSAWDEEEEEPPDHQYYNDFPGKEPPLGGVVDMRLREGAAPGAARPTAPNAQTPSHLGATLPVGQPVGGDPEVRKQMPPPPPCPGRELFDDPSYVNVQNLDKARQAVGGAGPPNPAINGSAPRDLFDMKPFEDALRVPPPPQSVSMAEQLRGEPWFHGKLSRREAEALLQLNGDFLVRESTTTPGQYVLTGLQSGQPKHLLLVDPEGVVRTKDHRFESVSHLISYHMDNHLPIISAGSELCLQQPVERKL
Outline: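 Competition: preformed complex of 2 μM Shc SH2 protein with 10 nM FITC-labelled reference peptide in HEPES/NaCl pH 7.5 buffer, 10% DMSO; unlabelled peptides serially diluted from 500 μM. Anisotropy read at 485/535 nm. Fractional binding fitted with an order-3 spline with three knots; IC50 taken where the spline reaches one half.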

IC50 [µM]	Compound
84	C=CCCNC(=O)[C@H](CC(C)C)N(CCC=C)C(=O)CNC(=O)[C@H](CCC(N)=O)NC(=O)[C@H](Cc1ccc(OP(=O)(O)O)cc1)NC(C)=O [4-((2S,5S,11S)-2-acetamido-5-(3-amino-3-oxopropyl)-10-(but-3-enyl)-11-isobutyl-3,6,9,12-tetraoxo-4,7,10,13-tetraazaheptadec-16-enyl)phenyl dihydrogen phosphate]
89	C=CCCNC(=O)[C@H](CO)NC(=O)[C@H](CC(C)C)N(CCC=C)C(=O)CNC(=O)[C@H](CCC(N)=O)NC(=O)[C@H](Cc1ccc(OP(=O)(O)O)cc1)NC(C)=O [4-((2S,5S,11S,14S)-2-acetamido-5-(3-amino-3-oxopropyl)-10-(but-3-enyl)-14-(hydroxymethyl)-11-isobutyl-3,6,9,12,15-pentaoxo-4,7,10,13,16-pentaazaicos-19-enyl)phenyl dihydrogen phosphate] (Ac-[pY]QG[X3]S-{NH(but-3-enyl)})

Each compound was assayed against T1, SHC-transforming protein 1 (assay: Binding affinity to Shc Src homology 2 domain by fluorescence anisotropy).
Outline: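 Direct binding: 5 nM N-terminal fluorescein-labelled peptide in 10 mM HEPES, 150 mM NaCl pH 7.5 with 10% (v/v) DMSO; Shc SH2 protein serially diluted from 100 μM. Excitation 485 nm, parallel and perpendicular emission at 535 nm. Kd from fitting anisotropy versus protein concentration to a single-site binding model.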

Kd [µM]	Compound
5.3	CC(C)C[C@H](NC(=O)CNC(=O)[C@H](CCC(N)=O)NC(=O)[C@H](Cc1ccc(OP(=O)(O)O)cc1)NC(=O)C1CN(C(=O)c2cc(N=C=S)ccc2-c2c3ccc(=O)cc-3oc3cc(O)ccc23)C1)C(=O)N[C@@H](CO)C(N)=O [4-((2S,5S,11S,14S)-1-amino-11-(3-amino-3-oxopropyl)-14-(1-(2-(6-hydroxy-3-oxo-3H-xanthen-9-yl)-5-isothiocyanatobenzoyl)azetidine-3-carboxamido)-2-(hydroxymethyl)-5-isobutyl-1,4,7,10,13-pentaoxo-3,6,9,12-tetraazapentadecan-15-yl)phenyl dihydrogen phosphate] (X2-[Azetidine3carboxylic][pY]QGLS-NH2)
14.2	CC(C)C[C@H](NC(=O)CNC(=O)[C@H](CCC(N)=O)NC(=O)[C@H](Cc1ccc(OP(=O)(O)O)cc1)NC(=O)C1CCN(C(=O)c2cc(N=C=S)ccc2-c2c3ccc(=O)cc-3oc3cc(O)ccc23)CC1)C(=O)N[C@@H](CO)C(N)=O [4-((2S,5S,11S,14S)-1-amino-11-(3-amino-3-oxopropyl)-14-(1-(2-(6-hydroxy-3-oxo-3H-xanthen-9-yl)-5-isothiocyanatobenzoyl)piperidine-4-carboxamido)-2-(hydroxymethyl)-5-isobutyl-1,4,7,10,13-pentaoxo-3,6,9,12-tetraazapentadecan-15-yl)phenyl dihydrogen phosphate] ({X2-Inp}-[pY]QGLS-NH2)
0.77	CC(C)C[C@H](NC(=O)CNC(=O)[C@H](CCC(N)=O)NC(=O)[C@H](Cc1ccc(OP(=O)(O)O)cc1)NC(=O)Cc1cccc(NC(=O)c2cc(N=C=S)ccc2-c2c3ccc(=O)cc-3oc3cc(O)ccc23)c1)C(=O)N[C@@H](CO)C(N)=O [4-((2S,5S,11S,14S)-1-amino-11-(3-amino-3-oxopropyl)-14-(2-(3-(2-(6-hydroxy-3-oxo-3H-xanthen-9-yl)-5-isothiocyanatobenzamido)phenyl)acetamido)-2-(hydroxymethyl)-5-isobutyl-1,4,7,10,13-pentaoxo-3,6,9,12-tetraazapentadecan-15-yl)phenyl dihydrogen phosphate] (X2-[Phac(3-amino)][pY]QGLS-NH2)
8.6	CC(C)C[C@H](NC(=O)CNC(=O)[C@H](CCC(N)=O)NC(=O)[C@H](Cc1ccc(OP(=O)(O)O)cc1)NC(=O)CC(O)CNC(=O)c1cc(N=C=S)ccc1-c1c2ccc(=O)cc-2oc2cc(O)ccc12)C(=O)N[C@@H](CO)C(N)=O (stereo partly drawn) [4-((2S,5S,11S,14S)-1-amino-11-(3-amino-3-oxopropyl)-14-(3-hydroxy-4-(2-(6-hydroxy-3-oxo-3H-xanthen-9-yl)-5-isothiocyanatobenzamido)butanamido)-2-(hydroxymethyl)-5-isobutyl-1,4,7,10,13-pentaoxo-3,6,9,12-tetraazapentadecan-15-yl)phenyl dihydrogen phosphate] (X2-[X4][pY]QGLS-NH2)
23.9	CC(C)C[C@H](NC(=O)CNC(=O)[C@H](CCC(N)=O)NC(=O)[C@H](Cc1ccc(OP(=O)(O)O)cc1)NC(=O)c1ccc(NC(=O)c2cc(N=C=S)ccc2-c2c3ccc(=O)cc-3oc3cc(O)ccc23)cc1)C(=O)N[C@@H](CO)C(N)=O [4-((2S,5S,11S,14S)-1-amino-11-(3-amino-3-oxopropyl)-14-(4-(2-(6-hydroxy-3-oxo-3H-xanthen-9-yl)-5-isothiocyanatobenzamido)benzamido)-2-(hydroxymethyl)-5-isobutyl-1,4,7,10,13-pentaoxo-3,6,9,12-tetraazapentadecan-15-yl)phenyl dihydrogen phosphate] ({X2-4Abz}-[pY]QGLS-NH2)
9.5	CC(C)C[C@H](NC(=O)CNC(=O)[C@H](CCC(N)=O)NC(=O)[C@H](Cc1ccc(OP(=O)(O)O)cc1)NC(=O)C1CN(C(=O)c2cc(N=C=S)ccc2-c2c3ccc(=O)cc-3oc3cc(O)ccc23)CCN1)C(=O)N[C@@H](CO)C(N)=O (stereo partly drawn) [4-((2S,5S,11S,14S)-1-amino-11-(3-amino-3-oxopropyl)-14-(4-(2-(6-hydroxy-3-oxo-3H-xanthen-9-yl)-5-isothiocyanatobenzoyl)piperazine-2-carboxamido)-2-(hydroxymethyl)-5-isobutyl-1,4,7,10,13-pentaoxo-3,6,9,12-tetraazapentadecan-15-yl)phenyl dihydrogen phosphate] (H-[X1](X2)[pY]QGLS-NH2)
12.3	CC(C)C[C@H](NC(=O)CNC(=O)[C@H](CCC(N)=O)NC(=O)[C@H](Cc1ccc(OP(=O)(O)O)cc1)NC(=O)c1ccc(CNC(=O)c2cc(N=C=S)ccc2-c2c3ccc(=O)cc-3oc3cc(O)ccc23)cc1)C(=O)N[C@@H](CO)C(N)=O [4-((2S,5S,11S,14S)-1-amino-11-(3-amino-3-oxopropyl)-14-(4-((2-(6-hydroxy-3-oxo-3H-xanthen-9-yl)-5-isothiocyanatobenzamido)methyl)benzamido)-2-(hydroxymethyl)-5-isobutyl-1,4,7,10,13-pentaoxo-3,6,9,12-tetraazapentadecan-15-yl)phenyl dihydrogen phosphate] ({X2-4Amb}-[pY]QGLS-NH2)
9	CC(C)C[C@H](NC(=O)CNC(=O)[C@H](CCC(N)=O)NC(=O)[C@H](Cc1ccc(OP(=O)(O)O)cc1)NC(=O)[C@H](O)CCNC(=O)c1cc(N=C=S)ccc1-c1c2ccc(=O)cc-2oc2cc(O)ccc12)C(=O)N[C@@H](CO)C(N)=O [4-((2S,5S,11S,14S)-1-amino-11-(3-amino-3-oxopropyl)-14-((R)-2-hydroxy-4-(2-(6-hydroxy-3-oxo-3H-xanthen-9-yl)-5-isothiocyanatobenzamido)butanamido)-2-(hydroxymethyl)-5-isobutyl-1,4,7,10,13-pentaoxo-3,6,9,12-tetraazapentadecan-15-yl)phenyl dihydrogen phosphate] (X2-[X6][pY]QGLS-NH2)
0.5	CC(C)C[C@H](NC(=O)CNC(=O)[C@H](CCC(N)=O)NC(=O)[C@H](Cc1ccc(OP(=O)(O)O)cc1)NC(=O)[C@H]1CC[C@@H](NC(=O)c2cc(N=C=S)ccc2-c2c3ccc(=O)cc-3oc3cc(O)ccc23)CC1)C(=O)N[C@@H](CO)C(N)=O [cis-4-((2S,5S,11S,14S)-1-amino-11-(3-amino-3-oxopropyl)-14-(4-(2-(6-hydroxy-3-oxo-3H-xanthen-9-yl)-5-isothiocyanatobenzamido)cyclohexanecarboxamido)-2-(hydroxymethyl)-5-isobutyl-1,4,7,10,13-pentaoxo-3,6,9,12-tetraazapentadecan-15-yl)phenyl dihydrogen phosphate] (X2-[Achc(cis-1,4)][pY]QGLS-NH2)
25.4	CC(C)C[C@H](NC(=O)CNC(=O)[C@H](CCC(N)=O)NC(=O)[C@H](Cc1ccc(OP(=O)(O)O)cc1)NC(=O)[C@H]1CC[C@H](NC(=O)c2cc(N=C=S)ccc2-c2c3ccc(=O)cc-3oc3cc(O)ccc23)CC1)C(=O)N[C@@H](CO)C(N)=O [trans-4-((2S,5S,11S,14S)-1-amino-11-(3-amino-3-oxopropyl)-14-(4-(2-(6-hydroxy-3-oxo-3H-xanthen-9-yl)-5-isothiocyanatobenzamido)cyclohexanecarboxamido)-2-(hydroxymethyl)-5-isobutyl-1,4,7,10,13-pentaoxo-3,6,9,12-tetraazapentadecan-15-yl)phenyl dihydrogen phosphate] (X2-[Achc(trans-4)][pY]QGLS-NH2)
18	CC(C)C[C@H](NC(=O)CNC(=O)[C@H](CCC(N)=O)NC(=O)[C@H](Cc1ccc(OP(=O)(O)O)cc1)NC(=O)[C@H]1CC[C@H](CNC(=O)c2cc(N=C=S)ccc2-c2c3ccc(=O)cc-3oc3cc(O)ccc23)CC1)C(=O)N[C@@H](CO)C(N)=O [trans-4-((2S,5S,11S,14S)-1-amino-11-(3-amino-3-oxopropyl)-14-(4-((2-(6-hydroxy-3-oxo-3H-xanthen-9-yl)-5-isothiocyanatobenzamido)methyl)cyclohexanecarboxamido)-2-(hydroxymethyl)-5-isobutyl-1,4,7,10,13-pentaoxo-3,6,9,12-tetraazapentadecan-15-yl)phenyl dihydrogen phosphate] ({X2-Trx}-[pY]QGLS-NH2)
